Laboratory results as given in the RNAGym collection of RNA variant scans (doi:10.1126/science.aae0568).
Variants at the floor of the assay were thinned out.

B1: tRNA (parent)
chain: GUUCCGUUGGCGUAAUGGUAACGCGUCUCCCUCCUAAGGAGAAGACUGCGGGUUCGAGUCCCGUACGGAACG

Variants of: B1
Experiment: yeast fitness relative to wild type (ratio to wild type); higher = fitter; tRNA-Arg(CCU), competitive growth, 37 C, YPD
Summary of the method: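 Variants of the tRNA-Arg(CCU) gene were chemically synthesised with a 3% per-site mutation rate across 69 sites and placed at the native genomic locus in Saccharomyces cerevisiae. Six parallel replicates of the pooled strains were competed in YPD at 37°C for 24 hours, and gene amplicons from the start and end populations were read by 100-nucleotide paired-end sequencing. Darwinian fitness relative to wild type was derived from changes in genotype frequencies. Genotypes required ≥ 100 starting reads, and estimates < 0.5 were set to 0.5.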
In the case of GUUCCGUUGGGAUAAUGGCAACGCGUCUCCCUCCUAAGGAGAAGACUGCGGGUUCGAGUCCCGUACGGAACG [C11G G12A U19C], the yeast fitness is reported as ≤ 0.5. For GUUCCGUUGGGGUAAUGGUAACGCGUCUCCCUCCUAAGGAGAAGAUUGCGGGUUCGAGUCCCGUUCGGAACG [C11G C46U A65U], the yeast fitness was 0.561. GUUCCGUUGGGGUAAUGAUAACGUGUCUCCCUCCUAAGGAGAAGACUGCGGGUUCGAGUCCCGUACGGAACG [C11G G18A C24U] showed a yeast fitness of 0.542. With GUUCCGUUGGGGUAAUGGUAACGCGUCUCCCUCUUAAGGAGAACACUGCCGGUUCGAGUCCCGUAUGGAACG [C11G C34U G44C G50C C66U] the yeast fitness was ≤ 0.5. In the case of GUUCCGUUGGGGUAAUGGUAACGCGUCUCCCUCCUAAGGAGAAGACUGCGGGUUAGAGUCCCAUACGGAACG [C11G C55A G63A], the yeast fitness is reported as 0.553. In the case of GUUCCGUUGGGAUAAUGGUAACGCGUUUCCCUCCUAAGGAGAGGACUGCGGGUUCGAGUCCCGUACAGAACG [C11G G12A C27U A43G G67A], the yeast fitness is reported as 0.606. Work on GUUCCGUUGGGGUAAUGCUUACGCGUCUCCCUGGUAAGGAGAAGACUGCCGGUUCGAGUCCCGUACGGAACG [C11G G18C A20U C33G C34G G50C] yielded a yeast fitness of 0.632. For GUUCCGUUGGGGUAAUGGUAACGCGUCUCCCUCCUAAGGAGAAGACUGCGGGUUCGAGUGUCGUACGGAACG [C11G C60G C61U], the yeast fitness was 0.555. With GUUCCGUUGGGGUAAUGGUAACGCGUCUCCCUCCUAAGGAGAAGACUGCGGGUUCGAGUCACGUACGGAACG [C11G C61A] the yeast fitness was 0.546. Variant GUUCCGUUGGGGUAAUGGUAACGCGUCUCCCUCCUAAGGAGAAGACUGCGGGUUCGAGUCGCGUACGGAACG [C11G C61G] has a yeast fitness of 0.705. GUUCCGUUGGGGUAAUGGUAACGCGUCUCCCUCCUAAGGAGAAGACUGCGGGUUCGAGUCUCGUACGGAACG [C11G C61U] showed a yeast fitness of 0.656. GUUCCGUUGGGGUAAUGGUAACGCGUCUCCCUCCUAAGGAGAAGAUUGAGGGUUUGAGUCCCGUACGGAACG [C11G C46U C49A C55U] gave a yeast fitness of 0.661. With GUUCCGUUGGGAUAAUGGUAAAGCGUCUCCCUCCUCAGGAGAAGACUGCGGGUUCGAGUCGCGUACGGCACG [C11G G12A C22A A36C C61G A69C] the yeast fitness was ≤ 0.5. For GUUCCGUUGGGGUAAUGGUAACGCGUCUCCCUCCUAAGGAGAAGACUGUGGGUUCGAGUCCCGUACGGAGCG [C11G C49U A70G], the yeast fitness was 0.573. With GUUCCGUUGGGCUAAUGGUGACGCGUCUCCCUCCUAAGGAGAGGCCUGCGGGUUCGAGUCCCGUACAGAACG [C11G G12C A20G A43G A45C G67A] the yeast fitness was ≤ 0.5. In the case of GUUCCGUUGGGGUAAUGAUAACGCGUCUCCCUCCUAAGGAGAAUACUGCGGGUUCGAGUCCCGUCCGGAACG [C11G G18A G44U A65C], the yeast fitness is reported as ≤ 0.5. In the case of GUUCCGUUGGGCUAAUGGUAACGCGUCUCCCUCCUAAGGAGAUAACUGCGGGUUCGAGUCCCGUACGGAACG [C11G G12C A43U G44A], the yeast fitness is reported as 0.612. With GUUCCGUUGGGGUAAUGGUAACGCGUCUCCCUCCUAAGGAGAAGACUGCGGGUUCGAGUCGGGUACGGAACG [C11G C61G C62G] the yeast fitness was ≤ 0.5. With GUUCCGUUGGGCUAAUGGUCACGGGUCUCCCUCCUAGGGAGAAGACUGCGGGUUCGAGUGUCGUACGGAACG [C11G G12C A20C C24G A37G C60G C61U] the yeast fitness was ≤ 0.5. With GUUCCGUUGGGGUAAUGGUAACGCGUCUCCCUCCUAAGGAGAAGACUGCGGGUUCGAGUCCCGUAUGGCACG [C11G C66U A69C] the yeast fitness was ≤ 0.5. In the case of GUUCCGUUGGGGUAAUGAUAACGCGUCUUCCUCCUAAGGGGAAGACUGCGGGUUCGAGUCCUGUACGGAACG [C11G G18A C29U A40G C62U], the yeast fitness is reported as ≤ 0.5. With GUUCCGUUGGGGUAAUAGUUACGCGUCUCCCUGCUAACGAGAAGACUGCGGGUUCGAGUCCCGUACGGAACG [C11G G17A A20U C33G G38C] the yeast fitness was ≤ 0.5. In the case of GUUCCGUUGGGAUAAUGGUAACGCGUCUCGGACCUAAGGAGAAGACUGCGGGUUCGAGUCCCGUAUGGAACG [C11G G12A C30G C31G U32A C66U], the yeast fitness is reported as ≤ 0.5. GUUCCGUUGGGGUAAUGGUAACGCGUCUCCCUCCUAAGGAGAAGACUGCGGGUUUGAGUCACGUACGGAACG [C11G C55U C61A] showed a yeast fitness of 0.546. In the case of GUUCCGUUGGGGUAAUCGUAACGCGUCUUCCUCCUAAGGAGAAGACUGCGAGUUCGAGUCCUGUACGGCACG [C11G G17C C29U G51A C62U A69C], the yeast fitness is reported as ≤ 0.5. For GUUCCGUUGGGGUAAUGGUAACGCGUCUCCCUCCUAAGGAGAAGACUGUGGGUUCGACUCACGUUCGGAACG [C11G C49U G58C C61A A65U], the yeast fitness was ≤ 0.5. In the case of GUUCCGUUGGGAUAAUGGUAACGCGUCUCCCUCCUAAGGAGUAGACUGCGGGUUCGAGUCCCGUACGGAACG [C11G G12A A42U], the yeast fitness is reported as ≤ 0.5. In the case of GUUCCGUUGGGCUAAUGGUCACGGGUCUCCCUCCUAAGCAGAAGACUGCGGGUUCGAGUACCGUACGGAACG [C11G G12C A20C C24G G39C C60A], the yeast fitness is reported as ≤ 0.5. In the case of GUUCCGUUGGGGUAAUGGUAACGCGUCUCCCUCCUAAGGAGAAGACUGUGGGUUCGAGUCACGUACGGAGCG [C11G C49U C61A A70G], the yeast fitness is reported as ≤ 0.5. In the case of GUUCCGUUGGGGUAAUAGUAAUGCGUUUCCCUCCUAAGGAGAAGACUGCGGGUUCGCGUCCCGUACGGAACG [C11G G17A C22U C27U A57C], the yeast fitness is reported as ≤ 0.5. For GUUCCGUUGGGGUAAUUGUAUCGCGUCUCCCUCCUAAGGAGUAGACUGCGGGUUCGAGUCCCGUACGGAACG [C11G G17U A21U A42U], the yeast fitness was ≤ 0.5. For GUUCCGUUGGGGUAAUGGUAACGCGUCUCCCUCCUAAGGAGAAGACUGCGGGUUCGAGUUCGGUACGGAGCG [C11G C60U C62G A70G], the yeast fitness was ≤ 0.5. In the case of GUUCCGUUGGGGUAAUAGUAACGCGUCUCGCUCCUAAGGAGAAGACUGCGGGUUCGAGUCGCGUACGGAACG [C11G G17A C30G C61G], the yeast fitness is reported as ≤ 0.5. In the case of GUUCCGUUGGGAUAAUGGUAGCGCGUCUCCCUCCUAAGGAGAAGACUGCGGGUUCGAAUCCGGUACGGAACG [C11G G12A A21G G58A C62G], the yeast fitness is reported as 0.532. In the case of GUUCCGUUGGGGUAAUCGUAACGCGUCUCCCUCCUAAGGAGAAGACUGCGGGUUCGAGUCCCAUACGGAACG [C11G G17C G63A], the yeast fitness is reported as ≤ 0.5. For GUUCCGUUGGGGUAAUAGUAACGCGUCUCGCUCCUAAGGAGAAGACUGCGGGUUCGAGGCCCGUACGGAACG [C11G G17A C30G U59G], the yeast fitness was ≤ 0.5. Variant GUUCCGUUGGGGUAAUGCUAACGCGUCUCCCUCCUAAGGAGAAGACUGCGGGUUCGAGUCCCGUACGGAACG [C11G G18C] has a yeast fitness of 0.611. With GUUCCGUUGGGGUAAUGGUAACGCGUCUCCCUCCUAAGGAGAAGACUGCGGGUUCGAGUCCCGUAGGCAACG [C11G C66G G68C] the yeast fitness was ≤ 0.5.
